≈ marks a conversion by molar mass, not a printed value. Where “and” joins values, the source holds several entries; their conditions need not be identical. Equal values may be shown once.
Key:
[1] = system: E6SM; test: The concentration required to reduce the cytopathogenicity of HSV-1 (KOS) in E6SM cell culture by 50% in presence of 20 ug/mL concentrations of 6-aminothymine; type: functional; settings: Homo sapiens
Outline: (§1)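 E6SM cells infected with HSV-1 (KOS), with 6-aminothymine or benzylacyclouridine added to the medium at the stated concentration. The value is the minimum concentration that reduces viral cytopathogenicity by 50%.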

[2] = system: M21; test: The compound was tested for its antiviral activity against HSV-1 (KOS) virus M-21 (GM137) cell line; type: functional; settings: Homo sapiens
Outline: (§2)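 Virus-induced cytopathogenicity in cell culture, scored microscopically. The value is the minimum concentration that cuts viral cytopathogenicity by 50%. Normal cell morphology was also checked microscopically at up to 400 μg/mL.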

[3] = system: BSC-1; test: The compound was tested for its antiviral activity against HSV-1 (KOS) virus in BS-C-1A cell line; type: functional, Cercopithecidae; settings: Chlorocebus aethiops; outline: as §2
[4] = system: E6SM; test: The compound was tested for its antiviral activity against HSV-1 (KOS) virus in E6SM cell culture; type: functional; settings: Homo sapiens; outline: as §2
[5] = The concentration required to reduce the cytopathogenicity of HSV-1 (KOS) in PRK cell culture by 50% in presence of 20 ug/mL concentrations of 6-aminothymine; type: functional; settings: Oryctolagus cuniculus
Outline: (§3)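 The cells were primary rabbit kidney (PRK) cultures infected with HSV-1 strain KOS, with 6-aminothymine co-present in the medium. The value is the minimum inhibitory concentration that reduces viral cytopathogenicity by 50%, using the previously described cytopathogenicity inhibition method.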

[6] = system: E6SM; test: The concentration required to reduce the cytopathogenicity of HSV-1 (KOS) in E6SM cell culture by 50% in presence of 0 ug/mL concentrations of 6-aminothymine; type: functional; settings: Homo sapiens; outline: as §1
[7] = system: E6SM; test: The concentration required to reduce the cytopathogenicity of HSV-1 (KOS) in E6SM cell culture by 50% in presence of 10 ug/mL of Urd and 50 ug/mL of 6-aminothymine,; type: functional; settings: Homo sapiens
Outline: (§4)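 E6SM cells infected with HSV-1 (KOS), with Urd or dUrd added alone or together with 6-aminothymine (50 μg/mL). The value is the minimum concentration that reduces viral cytopathogenicity by 50%.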

[8] = system: HeLa; test: The concentration required to reduce the cytopathogenicity of HSV-1 (KOS) in HeLa cell culture by 50% in presence of 4 ug/mL concentrations of 6-aminothymine; type: functional; settings: Homo sapiens
[9] = system: E6SM; test: The compound was tested for its antiviral activity against HSV-2 (Lyons) virus in E6SM cell culture; type: functional; settings: Homo sapiens; outline: as §2
[10] = system: E6SM; test: The concentration required to reduce the cytopathogenicity of HSV-1 (KOS) in E6SM cell culture by 50% in absence of dUrd; type: functional; settings: Homo sapiens; outline: as §4
[11] = The concentration required to reduce the cytopathogenicity of HSV-1 (KOS) in PRK cell culture by 50% in presence of 100 ug/mL concentrations of 6-aminothymine; type: functional; settings: Oryctolagus cuniculus; outline: as §3
[12] = system: E6SM; test: The concentration required to reduce the cytopathogenicity of HSV-1 (KOS) in E6SM cell culture by 50% in presence of 3 ug/mL dThd; type: functional; settings: Homo sapiens
Outline: (§5)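 E6SM cells infected with HSV-1 (KOS), with dThd added to the culture medium at the stated concentration. The value is the minimum concentration that reduces viral cytopathogenicity by 50%.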

[13] = The concentration required to reduce the cytopathogenicity of HSV-1 (KOS) in PRK cell culture by 50% in presence of 4 ug/mL concentrations of 6-aminothymine; type: functional; settings: Oryctolagus cuniculus; outline: as §3
[14] = system: HeLa; test: The concentration required to reduce the cytopathogenicity of HSV-1 (KOS) in HeLa cell culture by 50% in presence of 20 ug/mL concentrations of 6-aminothymine; type: functional; settings: Homo sapiens
[15] = system: E6SM; test: The concentration required to reduce the cytopathogenicity of HSV-1 (KOS) in E6SM cell culture by 50% in presence of 10 ug/mL concentrations of benzylacyclouridine; type: functional, Homo sapiens; outline: as §1
[16] = system: E6SM; test: The concentration required to reduce the cytopathogenicity of HSV-1 (KOS) in E6SM cell culture by 50% in presence of 100 ug/ml concentrations of 6-aminothymine; type: functional; settings: Homo sapiens; outline: as §1
[17] = The concentration required to reduce the cytopathogenicity of HSV-1 (KOS) in PRK cell culture 0 ug/mL specified concentrations of 6-aminothymine; type: functional; settings: Oryctolagus cuniculus
[18] = system: E6SM; test: The compound was tested for its antiviral activity against HSV-2 (G) virus in E6SM cell culture; type: functional; settings: Homo sapiens; outline: as §2
[19] = system: HeLa; test: The concentration required to reduce the cytopathogenicity of HSV-1 (KOS) in HeLa cell culture by 50% in presence of 0 ug/mL concentrations of 6-aminothymine; type: functional; settings: Homo sapiens
[20] = system: HeLa; test: The concentration required to reduce the cytopathogenicity of HSV-1 (KOS) in HeLa cell culture by 50% in presence of 100 ug/mL concentrations of 6-aminothymine; type: functional; settings: Homo sapiens
[21] = system: E6SM; test: The concentration required to reduce the cytopathogenicity of HSV-1 (KOS) in E6SM cell culture by 50% in presence of 0 ug/mL concentrations of benzylacyclouridine; type: functional; settings: Homo sapiens; outline: as §1
[22] = system: E6SM; test: The concentration required to reduce the cytopathogenicity of HSV-1 (KOS) in E6SM cell culture by 50% in presence of 4 ug/mL concentrations of 6-aminothymine; type: functional; settings: Homo sapiens
Outline: (§6)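 E6SM cultures were infected with HSV-1 strain KOS. 6-Aminothymine or benzylacyclouridine was present in the medium together with the test compound. The value is the minimum concentration giving 50% reduction of viral cytopathogenicity, scored by the earlier-described cytopathogenicity inhibition procedure.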

[23] = system: E6SM; test: The concentration required to reduce the cytopathogenicity of HSV-1 (KOS) in E6SM cell culture by 50% in absence of 0 ug/mL dThd; type: functional; settings: Homo sapiens; outline: as §5
[24] = system: E6SM; test: The concentration required to reduce the cytopathogenicity of HSV-1 (KOS) in E6SM cell culture by 50% in presence of specified concentrations of 6-aminothymine; type: functional; settings: Homo sapiens; outline: as §6
[25] = system: HeLa; test: The concentration required to reduce the cytopathogenicity of HSV-1 (KOS) in HeLa cell culture by 50% in presence of specified concentrations of 6-aminothymine; type: functional, Homo sapiens
[26] = system: E6SM; test: The concentration required to reduce the cytopathogenicity of HSV-1 (KOS) in E6SM cell culture by 50% in absence of dThd; type: functional; settings: Homo sapiens; outline: as §5
[27] = The concentration required to reduce the cytopathogenicity of HSV-1 (KOS) in PRK cell culture by 50% in presence of specified concentrations of 6-aminothymine; type: functional, Oryctolagus cuniculus; outline: as §3
[28] = system: E6SM; test: The concentration required to reduce the cytopathogenicity of HSV-1 (KOS) in E6SM cell culture by 50% in presence 0 ug/mL of 50 ug/mL of 6-aminothymine; type: functional; settings: Homo sapiens; outline: as §1
[29] = system: E6SM; test: The concentration required to reduce the cytopathogenicity of HSV-1 (KOS) in E6SM cell culture by 50% in presence of specified concentrations of benzylacyclouridine; type: functional, Homo sapiens; outline: as §6
[30] = system: M21; test: The compound was tested for its antiviral activity against HSV-1 (KOS) virus in M-21 (GM137) cell line,; type: functional; settings: Homo sapiens; outline: as §2

`Oc1ncc(/C=C/Br)c(O)n1` gave an MIC50 [1] of over 400 µg/mL, an MIC50 [2] of 1 µg/mL (≈ 4.61 µM) and an MIC50 [3] of over 400 µg/mL. The MIC50 [4] was 7 µg/mL (≈ 32.3 µM), the MIC50 [5] was over 400 µg/mL and the MIC50 [6] was 7 µg/mL. The MIC50 [7] was over 400 µg/mL, the MIC50 [8] was over 200 µg/mL and the MIC50 [9] was over 400 µg/mL. It also gave an MIC50 [10] of 7 µg/mL (≈ 32.3 µM), an MIC50 [11] of over 400 µg/mL and an MIC50 [12] of 4 µg/mL. The MIC50 [13] was over 400 µg/mL, the MIC50 [14] was over 200 µg/mL and the MIC50 [15] was 4 µg/mL. The MIC50 ([15]; Homo sapiens, read-out: MIC50) was 4 µg/mL, the MIC50 [16] was over 400 µg/mL and the MIC50 [17] was over 400 µg/mL. It also gave an MIC50 [18] of over 400 µg/mL, an MIC50 [19] of 2 µg/mL and an MIC50 [20] of over 200 µg/mL. The MIC50 [21] was 4 µg/mL, the MIC50 [22] was over 400 µg/mL and the MIC50 [23] was 7 µg/mL (≈ 32.3 µM).
In the case of `O=c1[nH]c(=O)n([C@H]2C[C@H](O)[C@@H](CO)O2)cc1/C=C/Br` [BRIVUDINE], the MIC50 [24] is reported as 0.02 µg/mL, the MIC50 [25] is reported as 0.01 µg/mL and 0.02 µg/mL and the MIC50 ([25]; Homo sapiens, read-out: MIC50) is reported as 0.01 µg/mL. For the same compound, the MIC50 [3] was 0.2 µg/mL (≈ 0.6 µM), the MIC50 [4] was 0.02 µg/mL (≈ 0.06 µM) and the MIC50 [26] was 0.02 µg/mL (≈ 0.06 µM). It also gave an MIC50 [7] of 0.04 µg/mL, an MIC50 [27] of 0.01 µg/mL and an MIC50 ([27]; Oryctolagus cuniculus, read-out: MIC50) of 0.01 µg/mL. The MIC50 [9] was 4 µg/mL (≈ 12 µM), the MIC50 [10] was 0.02 µg/mL (≈ 0.06 µM) and the MIC50 [12] was 0.02 µg/mL. It also gave an MIC50 [28] of 0.02 µg/mL (≈ 0.06 µM), an MIC50 [18] of 2 µg/mL (≈ 6 µM) and an MIC50 [29] of 0.02 µg/mL. For the same compound, the MIC50 ([29]; Homo sapiens, read-out: MIC50) was 0.04 µg/mL and the MIC50 [30] was 0.02 µg/mL (≈ 0.06 µM).
